# Measurements as given in ChEMBL document CHEMBL4014347, “Targeting Mycolic Acid Transport by Indole-2-carboxamides for the Treatment of Mycobacterium abscessus Infections” (J Med Chem, 2017).
# Activity calls are given as the source filed them. The rule behind the calls is not given here.
# Assays:
# [1] = Antibacterial activity against CF patient derived Mycobacterium abscessus subsp. bolletii isolate 116 smooth variant after 3 to 5 days by two fold serial dilution method; format: functional; conditions: Mycobacteroides abscessus
# Summary of the method: (§1)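 Broth microdilution in cation-adjusted Mueller−Hinton broth per CLSI; inoculum 5 × 10^6 CFU/mL of exponential-phase bacteria; two-fold serial dilutions, solvent-only wells as control; 30 °C for 3−5 days; MIC read visually and confirmed by absorbance at 560 nm; triplicate on three independent occasions.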
# [2] = system: Mycobacteroides abscessus; experiment: Antibacterial activity against non CF patient derived Mycobacterium abscessus subsp. abscessus isolate CIP104536 rough variant after 3 to 5 days by two fold serial dilution method; format: functional; summary of the method: as §1
# [3] = Selectivity index, ratio of IC50 for African green monkey Vero cells to MIC for Mycobacterium abscessus CIP104536; format: toxicity; conditions: read-out: Selectivity Index
# Cytochrome P450 2C9 = Cytochrome P450 2C9 (Homo sapiens, UniProt P11712); experiment: Inhibition of CYP2C9 in human liver microsomes preincubated for 5 mins followed by NADPH addition measured after 10 mins by LC-MS/MS analysis; format: ADME
# Chain of Cytochrome P450 2C9 (P11712 whole entry): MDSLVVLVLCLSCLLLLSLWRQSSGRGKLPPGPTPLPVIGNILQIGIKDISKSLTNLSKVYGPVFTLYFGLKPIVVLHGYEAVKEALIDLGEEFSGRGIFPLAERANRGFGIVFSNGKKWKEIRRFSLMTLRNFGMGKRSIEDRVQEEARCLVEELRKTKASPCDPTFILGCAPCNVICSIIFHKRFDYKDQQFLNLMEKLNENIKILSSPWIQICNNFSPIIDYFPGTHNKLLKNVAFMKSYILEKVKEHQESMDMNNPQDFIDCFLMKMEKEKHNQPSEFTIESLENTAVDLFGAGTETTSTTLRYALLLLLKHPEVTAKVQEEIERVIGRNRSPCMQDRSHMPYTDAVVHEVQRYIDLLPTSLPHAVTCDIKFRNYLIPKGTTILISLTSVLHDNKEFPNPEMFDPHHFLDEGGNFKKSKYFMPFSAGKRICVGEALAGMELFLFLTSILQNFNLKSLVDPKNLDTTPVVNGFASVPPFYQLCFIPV
# [4] = Antibacterial activity against non CF patient derived Mycobacterium abscessus subsp. bolletii isolate 17 smooth variant after 3 to 5 days by two fold serial dilution method; format: functional; conditions: Mycobacteroides abscessus; summary of the method: as §1
# [5] = system: Mycobacteroides abscessus; experiment: Antibacterial activity against Addison's disease patient derived Mycobacterium abscessus subsp. massiliense isolate CIP108297 rough variant after 3 to 5 days by two fold serial dilution method; format: functional; summary of the method: as §1
# [6] = Permeability of the compound at 25 uM at pH 7.4 after 4 hrs by LC-MS based PAMPA; format: physicochemical; conditions: read-out: permeability
# Summary of the method: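 PAMPA: 25 μM compound in aqueous buffer at pH 7.4 or 5.0 (pH adjusted with NaOH) in donor plate, triplicate; acceptor membrane coated with GIT-0 lipid, acceptor sink buffer; 4 h at 25 ± 2 °C; donor and acceptor solutions analysed by LC-MS (UPLC).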
# [7] = Antibacterial activity against CF patient derived Mycobacterium abscessus subsp. bolletii isolate 108 rough variant after 3 to 5 days by two fold serial dilution method; format: functional; conditions: Mycobacteroides abscessus; summary of the method: as §1
# [8] = system: Mycobacteroides abscessus; experiment: Antibacterial activity against non CF patient derived Mycobacterium abscessus subsp. abscessus isolate CIP104536 smooth variant after 3 to 5 days by two fold serial dilution method; format: functional; summary of the method: as §1
# [9] = system: Mycobacteroides abscessus; experiment: Antibacterial activity against non CF patient derived Mycobacterium abscessus subsp. abscessus isolate 3022 rough variant after 3 to 5 days by two fold serial dilution method; format: functional; summary of the method: as §1
# Salmonella typhimurium = experiment: Mutagenicity in Salmonella typhimurium TA100 assessed as increase in revertant colonies at 0.24 to 500 ug/well after 72 hrs by Ames test relative to control; format: toxicity; conditions: salmonella enterica subsp. enterica serovar typhimurium
# Summary of the method: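 Reverse mutation at histidine locus in S. typhimurium TA98 (frameshift) and TA100 (base-pair substitution), with and without S9; 0.24−500 μg/well; 37 ± 2 °C for 72 h, triplicates; DMSO vehicle; sodium azide, 2-nitrofluorene, 2-aminoanthracene positive controls; positive if revertants rise ≥2-fold over negative control dose-dependently.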
# [10] = system: Mycobacterium tuberculosis; experiment: Antibacterial activity against Mycobacterium tuberculosis by AlamarBlue assay; format: functional
# Cytochrome P450 2C19 = Cytochrome P450 2C19 (Homo sapiens, UniProt P33261); experiment: Inhibition of CYP2C19 in human liver microsomes preincubated for 5 mins followed by NADPH addition measured after 40 mins by LC-MS/MS analysis; format: ADME
# Chain of Cytochrome P450 2C19 (P33261 whole entry): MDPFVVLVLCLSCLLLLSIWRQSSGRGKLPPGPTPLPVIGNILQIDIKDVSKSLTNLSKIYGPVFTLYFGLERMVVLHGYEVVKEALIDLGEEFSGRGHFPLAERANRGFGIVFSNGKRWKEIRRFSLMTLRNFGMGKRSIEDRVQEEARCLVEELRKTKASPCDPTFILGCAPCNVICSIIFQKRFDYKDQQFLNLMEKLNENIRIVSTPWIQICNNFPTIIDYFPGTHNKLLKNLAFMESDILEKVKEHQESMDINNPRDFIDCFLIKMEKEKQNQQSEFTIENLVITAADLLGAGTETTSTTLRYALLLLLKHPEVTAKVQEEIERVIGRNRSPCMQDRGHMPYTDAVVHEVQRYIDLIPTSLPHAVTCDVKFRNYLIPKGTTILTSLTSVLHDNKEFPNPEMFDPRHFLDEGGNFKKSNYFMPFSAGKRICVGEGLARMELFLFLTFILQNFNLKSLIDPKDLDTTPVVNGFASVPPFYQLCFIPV
# [11] = system: Mycobacteroides abscessus; experiment: Antibacterial activity against CF patient derived Mycobacterium abscessus subsp. massiliense isolate 100 smooth variant after 3 to 5 days by two fold serial dilution method; format: functional; summary of the method: as §1
# CYP2C8 = molecular target: T1, CYP2C8 (Homo sapiens, UniProt P10632); experiment: Inhibition of CYP2C8 in human liver microsomes preincubated for 5 mins followed by NADPH addition at 10 uM measured after 10 mins by LC-MS/MS analysis relative to control; format: ADME
# T1 sequence (P10632 whole entry): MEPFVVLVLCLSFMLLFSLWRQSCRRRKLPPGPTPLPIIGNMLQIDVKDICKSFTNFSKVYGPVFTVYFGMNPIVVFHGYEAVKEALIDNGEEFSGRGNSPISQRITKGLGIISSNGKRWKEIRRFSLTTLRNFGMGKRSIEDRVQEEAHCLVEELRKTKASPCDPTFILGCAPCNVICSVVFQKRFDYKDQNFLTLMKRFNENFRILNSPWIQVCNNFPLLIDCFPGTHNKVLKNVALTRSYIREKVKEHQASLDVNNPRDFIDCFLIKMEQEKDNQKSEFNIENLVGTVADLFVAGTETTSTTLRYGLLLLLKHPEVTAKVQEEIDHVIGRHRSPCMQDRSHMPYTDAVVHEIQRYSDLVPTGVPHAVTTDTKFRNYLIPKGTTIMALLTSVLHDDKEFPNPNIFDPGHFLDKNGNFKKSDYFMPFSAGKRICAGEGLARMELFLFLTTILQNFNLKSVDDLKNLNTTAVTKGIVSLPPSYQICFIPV
# [12] = Selectivity index, ratio of IC50 for African green monkey Vero cells to MIC=<90 for Mycobacterium tuberculosis; format: toxicity; conditions: read-out: Selectivity Index
# [13] = system: Mycobacteroides abscessus; experiment: Effect on de novo mycolic acid biosynthesis in Mycobacterium abscessus CIP104536 smooth variant at 6.2 ug/ml preincubated for 1 hr followed by [14C]acetic acid addition measured after 2 hrs by TLC based autoradiography analysis; format: functional
# Summary of the method: (§2)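 Exponential cultures in 7H9 with OADC exposed to increasing drug concentrations for 1 h at 37 °C with agitation, then labelled with 1 μCi/mL [14C]acetate (56 mCi/mmol) for 2 h; apolar lipids (TMM, TDM) run on TLC in chloroform/methanol/water 40:8:1; MAME and arabinogalactan-bound mycolates in petroleum ether/acetone 95:5; autoradiography.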
# [14] = system: Mycobacteroides abscessus; experiment: Inhibition of MmpL3 in Mycobacterium abscessus CIP104536 smooth variant assessed as increase in accumulation of trehalose monomycolate up to 6.2 ug/ml preincubated for 1 hr followed by [14C]acetic acid addition measured after 2 hrs by TLC based autoradiography analysis; summary of the method: as §2
# [15] = system: Mycobacteroides abscessus; experiment: Antibacterial activity against CF patient derived Mycobacterium abscessus subsp. massiliense isolate 185 smooth variant after 3 to 5 days by two fold serial dilution method; format: functional; summary of the method: as §1
# CYP2D6 = CYP2D6 (Homo sapiens, UniProt P10635); experiment: Inhibition of CYP2D6 in human liver microsomes preincubated for 5 mins followed by NADPH addition at 10 uM measured after 10 mins by LC-MS/MS analysis relative to control; format: ADME
# Chain of CYP2D6 (P10635 whole entry): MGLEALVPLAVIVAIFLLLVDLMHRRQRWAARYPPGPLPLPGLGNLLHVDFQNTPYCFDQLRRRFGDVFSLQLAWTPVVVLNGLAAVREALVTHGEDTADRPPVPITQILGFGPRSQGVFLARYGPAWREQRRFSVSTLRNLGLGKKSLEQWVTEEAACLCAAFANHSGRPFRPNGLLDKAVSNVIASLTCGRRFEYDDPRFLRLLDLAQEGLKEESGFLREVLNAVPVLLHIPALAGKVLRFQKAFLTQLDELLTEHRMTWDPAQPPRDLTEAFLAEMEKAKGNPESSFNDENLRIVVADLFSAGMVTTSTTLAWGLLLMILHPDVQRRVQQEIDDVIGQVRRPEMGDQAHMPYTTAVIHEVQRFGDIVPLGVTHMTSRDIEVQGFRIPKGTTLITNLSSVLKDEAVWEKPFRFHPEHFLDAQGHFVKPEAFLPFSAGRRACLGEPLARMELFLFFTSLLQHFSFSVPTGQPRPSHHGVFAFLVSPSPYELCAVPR
# [16] = system: Mycobacteroides abscessus; experiment: Antibacterial activity against CF patient derived Mycobacterium abscessus subsp. abscessus isolate 2648 rough variant after 3 to 5 days by two fold serial dilution method; format: functional; summary of the method: as §1
# CYP3A4 = CYP3A4 (Homo sapiens, UniProt P08684); experiment: Inhibition of CYP3A4 in human liver microsomes preincubated for 5 mins followed by NADPH addition at 10 uM measured after 5 mins by LC-MS/MS analysis relative to control; format: ADME
# Chain of CYP3A4 (P08684 whole entry): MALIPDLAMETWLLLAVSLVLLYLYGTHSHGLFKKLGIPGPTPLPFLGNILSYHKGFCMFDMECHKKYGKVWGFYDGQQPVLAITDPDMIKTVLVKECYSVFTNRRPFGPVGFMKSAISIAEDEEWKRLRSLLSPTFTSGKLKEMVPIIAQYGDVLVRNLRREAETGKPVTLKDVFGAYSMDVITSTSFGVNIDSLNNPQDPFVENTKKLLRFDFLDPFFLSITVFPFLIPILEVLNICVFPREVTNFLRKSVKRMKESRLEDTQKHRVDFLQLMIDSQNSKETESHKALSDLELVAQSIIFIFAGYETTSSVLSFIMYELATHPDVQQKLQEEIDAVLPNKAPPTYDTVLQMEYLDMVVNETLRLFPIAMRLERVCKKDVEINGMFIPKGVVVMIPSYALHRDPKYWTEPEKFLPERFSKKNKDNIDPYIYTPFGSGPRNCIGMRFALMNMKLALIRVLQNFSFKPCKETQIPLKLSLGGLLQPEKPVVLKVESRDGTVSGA
# [17] = Protein binding in mouse plasma at 5 uM after 10 mins by LC-MS/MS analysis; format: ADME, cell-free; conditions: read-out: PPB (converted)
# Summary of the method: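 Ultracentrifugation method: 5 μM compound in mouse or rat plasma (from DMSO stock), 10 min at 37 °C; total concentration from incubated plasma, unbound from middle-layer supernatant after 200000g for 4.5 h; niflumic acid internal standard, acetonitrile, filtered, LC-MS/MS.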
# Cytochrome P450 2C8 = molecular target: T2, Cytochrome P450 2C8 (Homo sapiens, UniProt P10632); experiment: Inhibition of CYP2C8 in human liver microsomes preincubated for 5 mins followed by NADPH addition measured after 10 mins by LC-MS/MS analysis; format: ADME
# T2 sequence (P10632 whole entry): T1 sequence (P10632 whole entry)
smiles,measurement,setting,value
O=C(NC1CCCCCC1)c1cc2c(Cl)cc(Cl)cc2[nH]1,MIC,[1],0.25 µg/mL
same,MIC,[2],0.125 µg/mL
same,selectivity ratio,[3],64 to 128
same,IC50,Cytochrome P450 2C9,≤ 20 µM
same,MIC,[4],0.125 µg/mL
same,MIC,[5],0.125 µg/mL
same,"Papp at 4 h, 25 µM",[6],0.2 ×10⁻⁶ cm/s
same,MIC,[7],0.25 µg/mL
same,MIC,[8],0.125 µg/mL
same,MIC,[9],0.125 µg/mL
same,fold change (FC),Salmonella typhimurium,< 2
same,MIC=<90,[10],0.0039 µg/mL
same,IC50,Cytochrome P450 2C19,≤ 20 µM
same,MIC,[11],0.125 µg/mL
same,"inhibition at 10 min, 10 µM",CYP2C8,20%
same,selectivity ratio,[12],2050 to 4100
same,Activity,[13],inactive
same,inhibition,[14],Active
same,MIC,[15],0.125 µg/mL
same,"inhibition at 10 min, 10 µM",CYP2D6,10%
same,MIC,[16],0.125 µg/mL
same,"inhibition at 5 min, 10 µM",CYP3A4,1%
same,"fraction unbound at 10 min, 5 µM",[17],0.011
same,IC50,Cytochrome P450 2C8,≤ 20 µM
